Test results published in ChEMBL document CHEMBL4251654, “Structure-based design of human immuno- and constitutive proteasomes inhibitors” (Eur J Med Chem, 2018).
Active and inactive are the calls of the source. The calls are words filed in the database; no cut-off is given here.

Assays:
[1] = target: Proteasome Macropain subunit (Homo sapiens) (UniProt P49721); experiment: Inhibition of human 20S constitutive proteasome beta-2 at 50 uM using BocLRR-AMC as substrate incubated for 15 mins measured for 45 mins by fluorescence assay relative to control
Sequence of Proteasome Macropain subunit (Homo sapiens) (P49721 whole entry): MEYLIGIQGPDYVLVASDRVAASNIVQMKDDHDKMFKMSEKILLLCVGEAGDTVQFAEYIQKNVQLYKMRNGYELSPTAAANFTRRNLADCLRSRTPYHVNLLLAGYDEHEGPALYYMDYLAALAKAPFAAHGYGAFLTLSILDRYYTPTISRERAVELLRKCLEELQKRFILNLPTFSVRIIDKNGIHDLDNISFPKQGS
Summary of the method: (§1)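 Purified human 20S proteasome (cCP or iCP), 0.3 nM, preincubated 15 min with compound (0.001-50 μM) in pH 8 buffer of 20 mM Tris-HCl, 10% glycerol, 0.005% Triton X-100, 2% DMSO. Then Boc-LRR-AMC at 50 μM was added. AMC fluorescence (ex 360/em 460 nm) was followed 45 min at 37 °C. Activity is relative to an untreated control.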

PC-3 = experiment: Cytotoxicity against human PC3 cells assessed as reduction in cell viability after 48 hrs by Hoechst 33342 staining based HCS assay; assay type: functional; details: Homo sapiens, PC-3, 48 h; read-out: EC50
Summary of the method: (§2)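 Cells were grown at 37 °C, 5% CO2 in medium with 10% FBS, 1% penicillin-streptomycin, 2 mM glutamine: DMEM for HuH7, MDA-MB-231 and fibroblasts, EMEM for Caco2, McCoy's for HCT116, RPMI for PC3 and NCI-H727. 4000 cells/well were seeded and dosed 24 h later at 0.1-25 μM final, from DMSO stocks. After 48 h they were fixed in ethanol/acetic acid and Hoechst-stained nuclei were counted by imaging. Survival is relative to DMSO. EC50 came from dose-response curves.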

MDA-MB-231 = experiment: Cytotoxicity against human MDA-MB-231 cells assessed as reduction in cell viability after 48 hrs by Hoechst 33342 staining based HCS assay; assay type: functional; details: Homo sapiens, MDA-MB-231, 48 h; read-out: EC50; summary of the method: as §2
[2] = target: T1, Proteasome subunit beta type-9 (Homo sapiens, UniProt P28065); experiment: Inhibition of human 20S immunoproteasome beta-1 using Ac-PAL-AMC as substrate incubated for 15 mins measured for 45 mins by fluorescence assay
T1 sequence (P28065 whole entry): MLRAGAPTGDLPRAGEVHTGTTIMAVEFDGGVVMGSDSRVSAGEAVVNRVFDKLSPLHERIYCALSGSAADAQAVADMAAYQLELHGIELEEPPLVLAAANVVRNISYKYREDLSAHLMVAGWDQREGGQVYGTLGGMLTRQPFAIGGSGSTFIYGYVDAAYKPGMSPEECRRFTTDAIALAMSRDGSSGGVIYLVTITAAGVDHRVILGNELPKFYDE
Summary of the method: (§3)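 Human 20S immunoproteasome (0.3 nM) was given 15 min with compound (0.001-50 μM) in pH 8 buffer of 20 mM Tris-HCl, 10% glycerol, 0.01% SDS, 2% DMSO. Ac-PAL-AMC at 50 μM was the substrate. Fluorescence (ex 360/em 460 nm) was followed 45 min at 37 °C relative to control.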

[3] = target: T2, Proteasome subunit beta type-10 (Homo sapiens) (UniProt P40306); experiment: Inhibition of human 20S immunoproteasome beta-2 at 50 uM using BocLRR-AMC as substrate incubated for 15 mins measured for 45 mins by fluorescence assay relative to control
T2 sequence (whole entry): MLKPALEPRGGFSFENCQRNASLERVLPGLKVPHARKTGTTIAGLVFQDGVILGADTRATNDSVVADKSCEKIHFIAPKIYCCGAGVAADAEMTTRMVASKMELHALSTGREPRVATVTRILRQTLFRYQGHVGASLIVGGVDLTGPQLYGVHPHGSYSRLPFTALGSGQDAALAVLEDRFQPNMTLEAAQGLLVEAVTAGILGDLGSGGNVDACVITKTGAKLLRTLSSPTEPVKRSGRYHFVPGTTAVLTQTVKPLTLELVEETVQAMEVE

[4] = target: T3, Proteasome subunit beta type-8 (Homo sapiens, UniProt P28062); experiment: Inhibition of human 20S immunoproteasome beta-5 using Suc-LLVY-AMC as substrate incubated for 15 mins measured for 45 mins by fluorescence assay
T3 sequence (P28062 whole entry): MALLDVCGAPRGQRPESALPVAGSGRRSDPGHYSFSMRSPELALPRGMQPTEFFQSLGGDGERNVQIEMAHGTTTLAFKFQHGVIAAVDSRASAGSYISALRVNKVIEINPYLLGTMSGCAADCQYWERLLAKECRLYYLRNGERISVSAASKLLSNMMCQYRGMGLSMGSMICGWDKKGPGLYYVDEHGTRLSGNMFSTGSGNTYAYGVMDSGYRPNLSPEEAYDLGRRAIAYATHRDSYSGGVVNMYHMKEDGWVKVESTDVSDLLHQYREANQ
Summary of the method: (§4)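 Human 20S cCP or iCP (0.3 nM) was exposed to compound (0.001-50 μM) for 15 min in pH 8 buffer of 20 mM Tris-HCl, 10% glycerol, 0.01% SDS, 2% DMSO. Suc-LLVY-AMC at 20 μM followed. Fluorescence (ex 360/em 460 nm) was read 45 min at 37 °C versus untreated enzyme.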

[5] = target: T4, Proteasome subunit beta type-10 (Homo sapiens, UniProt P40306); experiment: Inhibition of human 20S immunoproteasome beta-2 using BocLRR-AMC as substrate incubated for 15 mins measured for 45 mins by fluorescence assay
T4 sequence (P40306 whole entry): T2 sequence (whole entry)

MCF7 = experiment: Cytotoxicity against human MCF7 cells assessed as reduction in cell viability after 48 hrs by Hoechst 33342 staining based HCS assay; assay type: functional; details: Homo sapiens, MCF7, 48 h; read-out: EC50
Caco-2 = experiment: Cytotoxicity against human Caco2 cells assessed as reduction in cell viability after 48 hrs by Hoechst 33342 staining based HCS assay; assay type: functional; summary of the method: as §2
HCT-116 = experiment: Cytotoxicity against human HCT116 cells assessed as reduction in cell viability after 48 hrs by Hoechst 33342 staining based HCS assay; assay type: functional; details: Homo sapiens, HCT-116, 48 h; read-out: EC50; summary of the method: as §2
NCI-H727 = experiment: Cytotoxicity against human NCI-H727 cells assessed as reduction in cell viability after 48 hrs by Hoechst 33342 staining based HCS assay; assay type: functional; details: nci-h727; summary of the method: as §2
[6] = target: T5, Proteasome component C5 (Homo sapiens) (UniProt P20618); experiment: Inhibition of human 20S constitutive proteasome beta-1 at 50 uM using Z-LLE-betaNA as substrate incubated for 15 mins measured for 45 mins by fluorescence assay relative to control
T5 sequence (whole entry): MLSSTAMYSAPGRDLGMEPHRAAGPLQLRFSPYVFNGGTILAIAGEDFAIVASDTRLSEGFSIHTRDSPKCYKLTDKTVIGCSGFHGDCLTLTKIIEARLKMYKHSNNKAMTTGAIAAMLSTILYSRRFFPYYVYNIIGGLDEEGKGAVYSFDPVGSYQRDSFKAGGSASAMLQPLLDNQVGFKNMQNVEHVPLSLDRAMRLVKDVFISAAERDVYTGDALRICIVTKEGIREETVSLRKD
Summary of the method: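 Human 20S constitutive proteasome, 0.3 nM, was preincubated 15 min with compound (0.001-50 μM) in pH 8 Tris-HCl 20 mM, 10% glycerol, 0.01% SDS, 2% DMSO. Z-LLE-βNA at 50 μM was added. βNA fluorescence (ex 340/em 404 nm) was monitored 45 min at 37 °C against an untreated control.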

Huh-7 = experiment: Cytotoxicity against human HuH7 cells assessed as reduction in cell viability after 48 hrs by Hoechst 33342 staining based HCS assay; assay type: functional; details: huh-7; summary of the method: as §2
[7] = target: T6, Proteasome subunit beta type-8 (Homo sapiens) (UniProt P28062); experiment: Inhibition of human 20S immunoproteasome beta-5 at 50 uM using Suc-LLVY-AMC as substrate incubated for 15 mins measured for 45 mins by fluorescence assay relative to control; summary of the method: as §4
T6 sequence (whole entry): T3 sequence (P28062 whole entry)

[8] = target: T7, Proteasome Macropain subunit MB1 (Homo sapiens, UniProt P28074); experiment: Inhibition of human 20S constitutive proteasome beta-5 using Suc-LLVY-AMC as substrate incubated for 15 mins measured for 45 mins by fluorescence assay; summary of the method: as §4
T7 sequence (P28074 whole entry): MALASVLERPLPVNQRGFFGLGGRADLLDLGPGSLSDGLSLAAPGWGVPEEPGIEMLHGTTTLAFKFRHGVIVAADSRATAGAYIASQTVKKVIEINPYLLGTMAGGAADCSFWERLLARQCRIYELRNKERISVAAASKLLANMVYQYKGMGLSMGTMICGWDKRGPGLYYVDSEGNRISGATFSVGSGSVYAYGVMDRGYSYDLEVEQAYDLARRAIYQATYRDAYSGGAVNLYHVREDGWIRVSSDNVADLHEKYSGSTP

[9] = target: T8, Proteasome subunit beta type-9 (Homo sapiens) (UniProt P28065); experiment: Inhibition of human 20S immunoproteasome beta-1 at 50 uM using Ac-PAL-AMC as substrate incubated for 15 mins measured for 45 mins by fluorescence assay relative to control; summary of the method: as §3
T8 sequence (whole entry): T1 sequence (P28065 whole entry)

[10] = target: T9, Proteasome Macropain subunit MB1 (Homo sapiens) (UniProt P28074); experiment: Inhibition of human 20S constitutive proteasome beta-5 at 50 uM using Suc-LLVY-AMC as substrate incubated for 15 mins measured for 45 mins by fluorescence assay relative to control; summary of the method: as §4
T9 sequence (whole entry): T7 sequence (P28074 whole entry)

Fibroblast = experiment: Cytotoxicity against human fibroblasts assessed as reduction in cell viability at 25 uM after 48 hrs by Hoechst 33342 staining based HCS assay
[11] = target: T2, Proteasome subunit beta type-10 (Homo sapiens); experiment: Activation of human 20S immunoproteasome beta-2 at 50 uM using BocLRR-AMC as substrate incubated for 15 mins measured for 45 mins by fluorescence assay relative to control; summary of the method: as §1
[12] = tested on: 20S immunoproteasome β5i (Homo sapiens); experiment: Inhibition of human 20S immunoproteasome beta-5
[13] = tested on: 20S proteasome β5 (Homo sapiens); experiment: Inhibition of human 20S constitutive proteasome beta-5

SMILES | inhibition [1] | EC50 (PC-3) | EC50 (MDA-MB-231) | IC50 [2] | inhibition [3] | IC50 [4] | IC50 [5] | EC50 (MCF7) | EC50 (HCT-116) | EC50 (NCI-H727) | inhibition [6] | EC50 (Huh-7) | inhibition [7] | IC50 [8] | inhibition [9] | inhibition [10] | Activity (Fibroblast) | also measured
C[C@H](O)[C@@H](NC(=O)[C@H](Cc1ccc(OCc2ccccc2)cc1)NC(=O)OC(C)(C)C)C(=O)N[C@@H](C[C@]1(O)C(=O)Nc2ccccc21)C(=O)NCc1ccccc1 | > 85% | 10 µM | 9 µM | 8.8 µM | > 85% | 0.2 µM | 5.8 µM | 9 µM | 9 µM | Not Active | > 85% | Not Active | > 85% | 0.125 µM | > 85% | > 85% | Non-Toxic | EC50 (Caco-2; Homo sapiens, Caco-2, 48 h, read-out: EC50): 32 µM
C[C@H](NC(=O)[C@H](Cc1ccc(OCc2ccccc2)cc1)NC(=O)OC(C)(C)C)C(=O)N[C@@H](C[C@]1(O)C(=O)Nc2ccccc21)C(=O)NCc1ccc(-c2ccccc2)cc1 | inactive |  |  | 13 µM |  | 19.7 µM |  |  |  |  | > 85% |  | > 85% | 28.7 µM | > 85% | > 85% |  | fold change (FC) [11]: 1.5
C[C@H](NC(=O)[C@H](Cc1ccc(O)cc1)NC(=O)OC(C)(C)C)C(=O)N[C@@H](C[C@]1(O)C(=O)Nc2ccccc21)C(=O)NCc1ccccc1 | 19% |  |  |  | 10% |  |  |  |  |  | inactive |  |  |  | 12% |  |  | IC50 [12]: 34 µM; IC50 [13]: 32 µM
C[C@H](NC(=O)c1ccc(OCc2ccccc2)cc1)C(=O)N[C@@H](C[C@]1(O)C(=O)Nc2ccccc21)C(=O)NCc1ccccc1 | > 85% | 24 µM | 23 µM | 52 µM | > 85% | 0.17 µM | 28.3 µM | 21 µM | 10 µM | Not Active | > 85% | Not Active | > 85% | 0.113 µM | > 85% | > 85% | Non-Toxic | EC50 (Caco-2; caco-2): Not Active
